Rows were chosen to be rich in hits. Some 2.2% of all compounds tested hit in one or more screens of this group.
TRAIL sens C8 – caspase-8 TRAIL sensitization. NB7+C8 cells + TRAIL, ATPlite viability luminescence. inhibition (viability loss, TRAIL sensitization), % at 10 µM. 360,000 tested, 1% active;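 active means compounds causing at least 50% loss of cell viability in the single-dose screen, relative to plate controls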
FLuc inhib CS – Photinus pyralis luciferase inhibition counter-screen | ATPLite firefly luciferase biochemical luminescence, 10 min | inhibition, % at 10 µM | 200,000 tested, 1.5% active;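 active means inhibition above about 50% when tested at 10 µM, limit read from the data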
Target sequence (P08659 whole entry, looked up): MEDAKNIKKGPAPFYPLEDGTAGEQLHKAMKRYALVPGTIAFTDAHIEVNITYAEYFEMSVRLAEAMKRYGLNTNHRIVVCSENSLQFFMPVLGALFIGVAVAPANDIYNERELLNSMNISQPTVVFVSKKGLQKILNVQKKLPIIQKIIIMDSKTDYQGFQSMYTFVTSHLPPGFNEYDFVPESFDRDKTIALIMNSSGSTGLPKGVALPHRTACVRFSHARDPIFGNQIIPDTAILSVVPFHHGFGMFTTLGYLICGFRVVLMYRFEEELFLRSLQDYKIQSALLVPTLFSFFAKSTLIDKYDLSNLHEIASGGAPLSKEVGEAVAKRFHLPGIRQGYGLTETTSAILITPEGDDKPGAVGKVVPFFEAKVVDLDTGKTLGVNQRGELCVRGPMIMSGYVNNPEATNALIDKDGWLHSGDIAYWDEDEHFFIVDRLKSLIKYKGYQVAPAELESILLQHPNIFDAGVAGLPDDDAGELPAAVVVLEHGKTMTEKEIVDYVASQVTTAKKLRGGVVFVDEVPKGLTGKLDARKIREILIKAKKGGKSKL
PPC-1+TRAIL kill – PPC-1 cancer cell killing with TRAIL present | PPC-1 cells + TRAIL, ATPLite viability luminescence | cell killing (% activity), % at 4 µM or 5 µM | 220,000 tested, 0.41% active | AID 1443;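 active means cell killing above 50% in the first pass at 4 µM, then a duplicate retest at 5 µM averaging 50% or more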;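 further: plate controls were cells with TRAIL plus DMSO for no effect and medium-only wells lacking cells for full effect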
STAT3 inh – STAT3 signaling inhibition. U3A cells, IL-6 STAT3-luciferase reporter, luminescence; host cell line lacks STAT1. inhibition, % at 5.5 µM. 190,000 tested, 0.89% active. AID 862;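 active means inhibition above the mean inhibition across all screened compounds plus 3 SD, cut at about 44% in these data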;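 further: 0% = DMSO only wells and 100% = 100 µM nifuroxazide control wells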
HSP90 inh – inhibitors of HSP90 luciferase refolding in rabbit reticulocyte lysate; inhibition, % at 5.6 µM; 290,000 tested, 0.91% active; AID 1789; luciferase refolding luminescence, 3 h;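 active means inhibition above the screen-wide mean plus 3 SD, computed separately per campaign, cut at about 16% in these data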;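 further: 0% = DMSO wells and 100% = 60 µM geldanamycin wells; inhibitors lower the luminescence because luciferase stays unfolded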
FLuc act counter – affects firefly luciferase, flagging false hits in luciferase stimulation screens; P08659; ATPlite luciferase biochemical, luminescence, 10 min; 0 = ATP-free wells, 1 = DMSO control; activation factor at 10 µM; 200,000 tested, under 10 active;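 active means luciferase activation factor, scaled between plate controls, of at least 2 with compound at 10 µM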
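Assay system – cell-free luciferase reagent · Medium – PBS-based ATP solution · Dosing – test compounds dosed from 2 mM stocks in 100% DMSO · Timing – 10 min, room temperature · Technique – light output (luminescence) · Measure – luminescence gain marking luciferase activators · Controls – No-ATP low control, compound-free enzyme-plus-ATP high control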
HSP90 inh confirm – confirmation of HSP90 inhibitors; shares compounds with HSP90 inh; rabbit reticulocyte lysate, luciferase refolding luminescence, 3 h; inhibition, % at 5.9 µM; 2,300 tested, 64% active; in the data active means inhibition above about 18%;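 further: 0% = vehicle wells and 100% = reference inhibitor wells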
luciferase ctr – counter-screen for HSP90 inhibitors: inhibitors of firefly luciferase; shares compounds with HSP90 inh; inhibition, % at 5.9 µM; purified native firefly luciferase, luminescence; 2,300 tested, 48% active;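 active means inhibition above the mean inhibition of all tested sample wells plus 3 SD, cut at about 10% in these data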;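 further: 0% = DMSO with luciferase and 100% = wells lacking luciferase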
The depositor's hits bear a star; x = not tested or not shown.

SMILES	TRAIL sens C8	FLuc inhib CS	PPC-1+TRAIL kill	STAT3 inh	HSP90 inh	FLuc act counter	HSP90 inh confirm	luciferase ctr
COc1ccccc1N1CCN(c2cc(N3CCCC3)nc(C)n2)CC1	5.3	-2.2	22.4	15.5	0.1	1	x	x
Cc1c(C(=O)Nc2ccc3c(c2)OCCO3)cnn1C	9.6	x	x	x	34.9*	x	56.8*	60.3*
O=C1CC(N2CCN(c3nc4ccccc4s3)CC2)C(=O)N1Cc1cccs1 (stereo unspecified)	5.0	-4.9	12.2	21.1	3.3	1	x	x
Cc1ccc(-c2nc3nc4ccccc4nc3n2Cc2ccco2)cc1	16.4	8.9	27.0	35.1	47.5*	0.9	20.4*	-0.5
S=c1[nH]nc(-c2ccc(Cl)cc2)n1Cc1ccccc1	-5.4	-2.7	16.0	12.2	45.6*	1	-6.3	-7.6
O=C(CN1C(=O)CCC1=O)NNc1ccc2ccccc2c1	20.5	-3.5	42.7	-5.1	25.6*	1	12.6	-13.0
CC(=O)Oc1ccc(Nc2ccccc2)cc1	-8.1	4.6	7.9	19.1	30.7*	1	56.5*	-13.5
COc1ccc(NC(=O)CSc2nnc(CNC(=O)COc3ccc(Cl)cc3)o2)cc1	-1.5	-0.3	15.6	2.9	4.0	1	x	x
CCNS(=O)(=O)c1ccc2nc(NC(=O)c3cccnc3)sc2c1	7.7	13.6	23.8	6.6	28.8*	0.9	2.7	-2.0
COc1ccc(C(=O)c2coc3ccc(O)c(CN(C)C)c23)cc1	-2.7	-10.5	-12.0	6.3	34.9*	1.1	-6.2	-13.1
COc1ccc2nc3cc(Cl)ccc3c(C#N)c2c1	-5.2	x	9.5	x	-0.5	x	x	x
Cc1c(N=Cc2nc3ccccc3[nH]2)c(=O)n(-c2ccccc2)n1C	7.7	31.2	19.7	-10.9	2.9	0.7	x	x
Cn1c(=O)c2ccccc2n(Cc2ccccc2Cl)c1=O	7.2	x	x	x	27.6*	x	1.4	1.1
CC1CCN(c2ccc(/C=N/n3nnnc3N)cc2[N+](=O)[O-])CC1	-4.2	-10.1	6.1	21.2	-1.7	1.1	x	x
Cc1cc(NC(=O)NC(=O)c2ccc(F)cc2F)n[nH]1	23.1	53.2*	27.9	33.5	22.7*	0.5	39.2*	25.6*
COc1ccc(C(=O)Nn2c(SCc3cccc([N+](=O)[O-])c3)nc3ccccc3c2=O)cc1	28.8	13.9	33.7	7.1	44.4*	0.9	49.9*	42.0*
COC(=O)NCCOC(=O)N(O)c1ccc(Br)cc1	5.1	-5.1	12.7	14.0	50.1*	1.1	75.1*	-19.9
Nc1nc2ccc(Cl)cc2cc1C(=O)NCCCN1CCOCC1	-17.5	x	x	x	x	x	x	x
CCOC(=O)C1=C[C@@H](C(C)(C)C)N(S(=O)(=O)c2ccc(C)cc2)[C@H]1c1cccc(Cl)c1	9.5	x	x	x	x	x	x	x
CC(C)Cc1nnc(NC(=O)CCC(=O)N2CC(C)CC(C)C2)s1 (stereo unspecified)	-10.2	x	x	x	-0.1	x	x	x
COc1ccc(-n2ncc3c(NCCN4CCOCC4)ncnc32)cc1	0.0	6.1	16.0	1.1	25.9*	0.9	26.6*	18.8*
COC(=O)C1=C(CN2CCCc3ccccc32)NC(=O)NC1c1ccc(F)cc1 (stereo unspecified)	14.1	-7.1	-9.4	90.9*	46.4*	1.1	14.9	-9.9
Cc1cccc(N2CCN(C(=O)c3ccc4c(c3)CCN4S(C)(=O)=O)CC2)c1C	10.1	x	x	x	-1.8	x	x	x
Cc1nn(C)cc1C(=O)Nc1ccc2c(c1)OCCO2	-12.7	x	x	x	18.6*	x	20.8*	9.0
COc1cccc(CNC(=O)Cc2ccc(S(=O)(=O)N3CCOCC3)s2)c1	-11.7	x	x	x	x	x	x	x
SMILES	TRAIL sens C8	FLuc inhib CS	PPC-1+TRAIL kill	STAT3 inh	HSP90 inh	FLuc act counter	HSP90 inh confirm	luciferase ctr
CN(NC(=O)c1ccccc1Cl)c1ncc(C(F)(F)F)cc1Cl	-5.2	x	7.0	x	0.4	x	x	x
Cc1c(CC(=O)NCCCCCC(=O)O)c(=O)oc2cc3c(cc12)CCC(C)(C)O3	33.0	x	x	x	3.2	x	x	x
O=C(O)c1cc(N/N=C/c2cccs2)ccc1Cl	x	1.6	-5.3	-30.1	23.9*	1	66.5*	20.8*
CCOc1ccc(-c2nc(CSCC(=O)N3CCN(C(=O)c4ccco4)CC3)c(C)o2)cc1	2.9	2.7	-3.7	8.6	37.2*	1	46.0*	-5.0
COc1ccc(CNC(=O)CCCn2nc(C)c3c(C)n(-c4ccc(C)cc4)nc3c2=O)cc1	22.6	x	x	x	-0.7	x	x	x
C#CCN1Cc2ccccc2Oc2cc(Br)ccc2S1(=O)=O	0.1	x	x	x	x	x	x	x
CCOc1ccc(OCc2cccc(C(=O)N3CCOCC3)c2)cc1	65.2*	72.1*	42.8	96.5*	61.0*	0.3	70.0*	73.1*
Cc1c(Cl)ccc2c(C(=O)Nc3cc(C(C)(C)C)on3)cc(-c3ccccn3)nc12	6.2	x	x	x	-1.6	x	x	x
Cc1nc(NC(=O)c2ccco2)sc1C(=O)O	5.6	x	x	x	54.3*	x	64.0*	-13.1
CSCCC(C)N1CCC(Oc2ccc(C(=O)N3CCCC3)cc2)CC1 (stereo unspecified)	-5.2	x	x	x	1.8	x	x	x
O=C(O)c1ccc(Cl)c(N2C(=O)Nc3ccccc3N2O)c1	1.8	-1.1	13.7	7.5	0.7	1	x	x
COc1ccc2cc(-c3ccccc3)ncc2c1	62.3*	x	x	x	20.2*	x	23.7*	10.3*
Cc1oc(-c2ccc(Cl)cc2)nc1CN1CCCC(C(=O)N2CCOCC2)C1 (stereo unspecified)	-2.6	x	x	x	-1.1	x	x	x
C[C@@H](NC(=O)c1ncn2c1c(=O)[nH]c1cccnc12)c1ccccc1	-7.5	x	x	x	x	x	x	x
CC1CCN(c2ccc(/C=N\Nc3nncn3N)cc2[N+](=O)[O-])CC1	-5.2	5.6	20.6	-0.8	60.1*	0.9	-4.3	-7.8
COc1ccc(Br)cc1CN(C)C(=O)c1cnc(C)cn1	2.5	x	x	x	-0.8	x	x	x
Cc1ccc(NC(=O)c2ccc3c(c2)OCCO3)cc1C	76.2*	x	x	x	42.4*	x	68.0*	60.9*
COc1ccc(OCc2cccc(C(=O)Nc3cc(C)on3)c2)cc1	12.1	9.3	20.6	69.0*	40.3*	0.9	65.4*	58.5*
Cc1ccc2nc(-c3sc4nc(C)cc(C)c4c3N)[nH]c2c1	56.0*	63.8*	30.6	-44.4	24.8*	0.4	23.3*	18.8*
Cc1ccc(NC(=O)O/N=C/c2c(C)nn(C(C)(C)C)c2C)cc1Cl	21.0	x	9.7	x	86.0*	x	86.9*	87.7*
C/C(=N/NC(=O)NC12CC3CC(CC(C3)C1)C2)c1ccccc1	8.0	x	x	x	-0.2	x	x	x
CC(C)CC(=O)Nc1nc2ccc(S(C)(=O)=O)cc2s1	-1.8	-2.3	9.1	12.1	29.9*	1	-0.9	-17.8
Cc1ccc(Cn2cc(CN3CC(N4CCN(C5CCN(C)CC5)CC4)CS3(=O)=O)nn2)cc1 (stereo unspecified)	-3.7	x	x	x	x	x	x	x
COc1ccccc1C(=O)COC(=O)CCNS(=O)(=O)c1ccc(C)c(C)c1	3.3	x	x	x	x	x	x	x
[O-]/[N+](=C\c1ccncc1)c1ccc(Br)cc1	11.7	14.0	9.5	2.5	30.9*	0.9	97.3*	-9.6
C/C(=N\Nc1ccc(Cl)c(C(=O)O)c1)c1ccccn1	-9.4	x	4.0	x	39.6*	x	2.7	-14.3
